# Source: PubChem
# Compounds with a hit are over-represented: about 2.3% of the library has one in this group of screens.
# PLCg1 inh = PLC-gamma1 enzyme inhibitors, primary screen, biochemical, fluorescence, purified enzyme; AID 720700, 2013; fluorogenic substrate; inhibition, % at 12.2 µM; 1-phosphatidylinositol 4,5-bisphosphate phosphodiesterase gamma-1 (Homo sapiens), P19174; 370,000 compounds, 0.84% hits; in the data active = inhibition above about 9.5%
# ADAM10 inh = human ADAM10 inhibitors, primary screen, biochemical, QFRET, HTS; Disintegrin and metalloproteinase domain-containing protein 10 (Homo sapiens), O14672; inhibition, % at 7 µM; 370,000 compounds, 0.62% hits; recombinant ADAM10, EDANS/DABCYL FRET peptide cleavage, 3 h;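 active = inhibition above a per-campaign cutoff equal to the mean of compounds falling between control-based bounds plus 3 SD, cut at about 20% in these data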;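 note: 0% = DMSO wells while the 100% control is not disclosed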
# PLCb3 inh = human PLC-beta3 inhibitors, primary screen, biochemical, fluorescence; 1-phosphatidylinositol 4,5-bisphosphate phosphodiesterase beta-3 (Homo sapiens), Q01970; Purified PLC-beta3, fluorogenic substrate; inhibition, % at 12.2 µM; 370,000 compounds, 0.18% hits; AID 720704, 2013; in the data active = inhibition above about 11%;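 note: 0% = median of compound wells on plate and 100% = full blocker control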
# ADAM17 inh = ADAM17 inhibitors, primary screen, biochemical, QFRET | Disintegrin and metalloproteinase domain-containing protein 17 (Homo sapiens), P78536 | recombinant ADAM17, EDANS/DABCYL FRET peptide cleavage | inhibition, % at 6.95 µM | 370,000 compounds, 0.83% hits;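 active = inhibition above the mean of compounds lying between control limits plus 3 SD, set per campaign, cut at about 8.5% in these data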;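 note: 0% = DMSO-only wells as the low control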
# Target sequence (P78536 215-824 limits assumed): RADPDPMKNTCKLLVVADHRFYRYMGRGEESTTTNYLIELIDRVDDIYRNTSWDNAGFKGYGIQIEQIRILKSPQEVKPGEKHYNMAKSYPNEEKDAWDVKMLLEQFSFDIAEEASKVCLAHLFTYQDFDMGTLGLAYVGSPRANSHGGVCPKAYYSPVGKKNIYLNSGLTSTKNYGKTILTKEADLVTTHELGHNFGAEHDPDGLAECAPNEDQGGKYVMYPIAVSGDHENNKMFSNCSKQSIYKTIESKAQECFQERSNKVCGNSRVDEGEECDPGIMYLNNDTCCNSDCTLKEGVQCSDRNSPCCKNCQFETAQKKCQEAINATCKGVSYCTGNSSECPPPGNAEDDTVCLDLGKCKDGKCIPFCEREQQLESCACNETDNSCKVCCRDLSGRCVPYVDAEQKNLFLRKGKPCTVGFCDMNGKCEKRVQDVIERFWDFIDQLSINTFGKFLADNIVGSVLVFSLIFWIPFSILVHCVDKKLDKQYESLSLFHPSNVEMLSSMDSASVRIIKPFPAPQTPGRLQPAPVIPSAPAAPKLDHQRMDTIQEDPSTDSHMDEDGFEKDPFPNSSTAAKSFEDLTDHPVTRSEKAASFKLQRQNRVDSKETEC
# Tb MetRS inh = T. brucei MetRS inhibitors, primary screen, biochemical, luminescence; purified T. brucei MetRS, ATP depletion, Kinase-Glo luminescence; inhibition, % at 11.9 µM; 360,000 compounds, 0.4% hits; AID 624268, 2012;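 active = inhibition above a per-plate cutoff of the control wells' mean inhibition plus 3 SD, cut at about 5.5% in these data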;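 note: 0% = DMSO wells median and 100% = median of wells with control inhibitor compound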
#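 Test system: purified T. brucei MetRS enzyme. Also added: ATP, methionine and E. coli bulk tRNA substrates. Compound: 11.9 µM single point. Schedule: 15 min enzyme-compound preincubation, 2 h reaction, 10 min detection, 25 °C. Signal: luciferase luminescence of residual ATP, Kinase-Glo. Evaluation: percent inhibition versus plate control medians. Controls: DMSO wells, low control.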
# The depositor's hits bear a star; . = not tested or not shown.
SMILES,PLCg1 inh,ADAM10 inh,PLCb3 inh,ADAM17 inh,Tb MetRS inh
O=C(CCCN1C(=O)/C(=C\c2ccccc2)SC1=S)Nc1ccc(O)cc1,2,24*,-3,5,-1
Cc1ccc(Cl)cc1N1CCN(C(=O)CCCn2c(=O)c3cccn3c3cccnc32)CC1,10*,-6,-6,4,0
O=C(COC(=O)/C=C/c1ccccc1)NCc1ccc(Cl)cc1,-1,7,-1,2,1
S=C(NCCCCN(Cc1ccc(Cl)cc1)c1ccc(Br)cn1)NCCCc1cnc[nH]1,10*,-1,-1,0,0
Nn1c(SCc2cn3ccccc3n2)nnc1-c1ccncc1,4,3,-1,0,-1
O=C(CSc1nnc(CNc2ccc(F)cc2)o1)N1c2ccccc2Sc2ccccc21,2,24*,2,8,0
O=C(CSc1nnc(SCc2cccc3ccccc23)s1)Nc1ccccc1-c1ccccc1,1,-3,2,-1,.
COc1cccc(C(C#N)N2N=C(C)CC2(C)C)c1O (configuration not stated),12*,4,-3,3,-1
CCN1CCN(Cc2ccc(NC(=O)c3cc(NC(=O)C(=O)c4c[nH]c5ccccc45)cc(OC)c3)cc2C(F)(F)F)CC1,-13,22*,-20,9.0*,-2
O=C1CC(SCCc2nc3ccccc3[nH]2)C(=O)N1c1ccc(Cl)cc1 (configuration not stated),-2,5,-2,-2,21*
CC(COc1ccc(OC(F)(F)F)cc1)CN1CCC(C(O)(c2ccccc2)c2ccccc2)CC1 (configuration not stated),0,12,4,8,.
Cc1cc(C)c(S(=O)(=O)/N=C2/C=C(Sc3ncn[nH]3)C(=O)c3ccccc32)cc1C,12*,1,-4,2,2
COc1ccc(N2C(=O)CC(NCc3cccs3)C2=O)cc1 (configuration not stated),11*,5,5,2,0
O=C(O)C1=NN(c2cc(Cl)c(S(=O)(=O)O)cc2Cl)C(=O)C1,15*,-7,1,-4,0
O=C1C=CC2=C3c4cc(O)c(O)cc4CC3(O)COC2=C1O (configuration not stated),16*,2,6,2,-2
Cc1ccc(NS(=O)(=O)c2cc(NC(=O)c3ccc4c(c3)NC(=O)CS4)ccc2C)c(C)c1,5,26*,1,10*,0
CCOC(=O)c1cc(-c2ccccc2)n[nH]1,5,5,0,2,-1
N#CCCn1c(SCC(=O)c2c[nH]c3ccccc23)nc2ccccc21,-5,-4,-7,-5,5.8*
COc1cccc(CC(=O)OCC(=O)NNC(=O)c2ccc(Br)cc2)c1,-1,-4,-8,-4,0
CCc1ccc(NC(=O)c2ccccc2SC)cc1,5,3,-5,5,-1
CCN(CC)c1ccc(NC(=O)c2ccccc2)cc1S(=O)(=O)Nc1ccccc1OC,-4,18,-2,9.4*,0
COc1ccc(S(=O)(=O)/N=C2\C=C(Nc3ccc(O)cc3)C(=O)c3ccccc32)cc1,18*,20,4,7,2
COc1cccc(-c2cnc(C(O)c3ccc(Cl)cc3C)[nH]2)c1 (configuration not stated),4,2,0,3,0
COc1ccc(OC)c(NC(=O)C(C)OC(=O)c2cc3ccccc3[nH]2)c1 (configuration not stated),1,4,-10,-6,-1
Cc1ccc(C)c(NS(=O)(=O)c2cc(C(=O)NCCSC3CCCCC3)ccc2C)c1,14*,34*,2,16*,0
SMILES,PLCg1 inh,ADAM10 inh,PLCb3 inh,ADAM17 inh,Tb MetRS inh
O=C(Cc1ccccc1)Nc1nc(=O)c2ccccc2s1,2,-7,12*,-3,-1
N#CC1(NC(=O)CSc2nc3ccc([N+](=O)[O-])cc3s2)CCCCC1,0,1,-10,-9,0
Cc1ccc(NC(=O)CN(C)C(=O)CSc2nccn2C)cc1,14*,5,7,3,0
COCCN1C(=O)CSCC1(C)C(=O)Nc1c(C)cccc1C (configuration not stated),3,-17,1,-1,-1
CCOC(=O)c1c(C)[nH]c(C)c1C(=O)CSc1nc2ccccc2c(=O)n1-c1ccc(C)cc1,0,7,1,4,-1
O=C(CS(=O)CC(=O)Nc1cccc2c1CCCC2)Nc1ccc(F)cc1 (configuration not stated),15*,-1,8,-1,0
COc1ccc(N/N=C(\C#N)C(=N)N2CCCCC2)cc1,0,-8,-1,-1,0
CN(C)c1ccc(N=Nc2ccccc2C(=O)OCC(=O)NCC2CCCCC2)cc1,11*,13,2,6,-1
CO/N=C/c1ccc(N2CCN(C(=O)c3ccc(Cl)cc3Cl)CC2)c([N+](=O)[O-])c1,8,20*,2,7,0
CCOC(=O)c1c(NC(=O)C2C3CCC(O3)C2C(=O)O)sc(C)c1-c1ccc(F)cc1 (configuration not stated),-3,-4,-3,-7,-1
Nc1nc(Cl)cc(N2CCC(c3cc(-c4ccc(Cl)cc4Cl)n[nH]3)CC2)n1,6,16,3,7,21*
COc1ccc(OC)c(NC(=O)NNC(=O)c2cc3occc3[nH]2)c1,-16,-6,-28,-2,9.2*
c1ccc(C[C@H]2CN=C(Nc3ccccc3)N2CCC2CCCC2)cc1,10*,1,8,5,0
COc1ccccc1-c1cccc(-c2nc(C(=O)Nc3nccs3)cc3c2[C@@H](CCO)N(C(=O)CC2CC2)C3)c1,-3,7,-3,4,0
COc1ccc(C(=O)NCc2ccc(C)cc2)cc1S(=O)(=O)N1CCCc2ccccc21,8,14,0,18*,0
CC(=O)Nc1ccc(NC2=C/C(=N/S(=O)(=O)c3cccs3)c3ccccc3C2=O)cc1,11*,7,7,2,3
O=C(/C=C/c1ccc(Cl)cc1Cl)NCc1ccncc1,4,-5,3,0,8.9*
CCCN1Cc2cc(OC)ccc2-c2ccccc2S1(=O)=O,0,-13,0,-2,0
CN(C)S(=O)(=O)c1cccc(NC(=O)COC(=O)c2ccc(Br)o2)c1,2,1,-1,0,0
O=C(CN(Cc1ccco1)C(=O)c1ccccc1)Nc1ccc(Cl)c(Cl)c1,1,14,-1,6,5.8*
